Laboratory results from article PMC4855835 (Chemical communications (Cambridge, England), 2016).

Experiments:
Saos-2 cells = assay: Saos-2 cell viability with co-incubated ALP inhibitors or cell death inhibitors; type: cell-based, human; details: 48h; for effect of pan-caspase inhibitor zVAD-fmk on death of treated Saos-2 cells: 1p 20 μM, 2p 50 μM, 3p 20 μM, zVAD-fmk 45 μM; for effect of L-Phe on viability of treated Saos-2 cells / effect of levamisole on viability of treated Saos-2 cells: 1p 50 μM, 3p 50 μM, 2p 200 μM; for effect of L-Phe on viability of treated Saos-2 cells: L-Phe 1 mM; for effect of levamisole on viability of treated Saos-2 cells: levamisole 1 mM; for effect of necroptosis inhibitor Nec-1 on death of treated Saos-2 cells: Nec-1 50 μM
Summary of the method: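 Saos-2 cells were treated for 48 h with test compound plus an inhibitor. ALP inhibitors were levamisole 1 mM (tissue-nonspecific ALP) or L-phenylalanine 1 mM (placental ALP), with test compound at 50 or 200 µM. Death-pathway inhibitors were pan-caspase zVAD-fmk 45 µM or Nec-1 50 µM. Read-out was cell viability.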

Static light scattering = type: physicochemical; details: pH7.4 PBS buffer, before ALP
Summary of the method: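 Static light scattering was measured on test compound solutions (12.5–50 µM) in pH 7.4 PBS, before and 24 h after adding alkaline phosphatase (2 U/mL). Scattering angle was 30 degrees; read-out was scattered intensity.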

[1] = test system: sarcoma osteogenic (Saos-2) cells; assay: Cell viability of Saos-2 cells treated with precursors; type: cell-based, human; details: for concentration at which Saos-2 cells are inhibited: Fig. 4A and Fig. S6; for inhibitory activity at pH 8.0: hydrolysis of ester bond (Fig. S8)
Summary of the method: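 Saos-2 osteosarcoma cells, which overexpress alkaline phosphatase, were exposed to a range of test compound (phosphorylated peptide precursor) concentrations for 48 h. Viability was plotted as log-dose response curves, and IC90 was taken at 48 h. Human marrow stromal HS-5 cells served as the normal-cell comparison.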

[2] = Hydrogelation assay of self-assembly in water upon ALP addition; type: physicochemical; details: 1 mM, pH 7.4, ALP 3U/mL
Summary of the method: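 Self-assembly was screened by hydrogelation: the test compound at 1 mM in water, pH 7.4, was given alkaline phosphatase at 3 U/mL. The resulting state (gel, suspension or increased viscosity) was judged by eye. Nanostructures formed under the same conditions were imaged by TEM after 24 h.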

[3] = test system: sarcoma osteogenic (Saos-2) cells; details: read-out: IC50 of carboplatin; 72 h; cited from earlier work

SMILES	effect of pan-caspase inhibitor zVAD-fmk on death of treated Saos-2 cells (Saos-2 cells)	effect of L-Phe on viability of treated Saos-2 cells (Saos-2 cells)	effect of levamisole on viability of treated Saos-2 cells (Saos-2 cells)	effect of necroptosis inhibitor Nec-1 on death of treated Saos-2 cells (Saos-2 cells)	aggregation behaviour by SLS at 50 μM (Static light scattering)	concentration at which Saos-2 cells are inhibited [1]	inhibitory activity at pH 8.0 [1]	state of the solution after addition of ALP [2]	IC50 [3] [µM]
CNC(=O)[C@@H](Cc1ccc(OP(=O)(O)O)cc1)NC(=O)[C@@H](Cc1ccccc1)NC(=O)[C@@H](Cc1ccccc1)NC(=O)Cc1ccc2ccccc2c1 [1p]	only slightly protects	unable to rescue the cells	increases the cell viability	significantly protects	starts to aggregates	≥ 50 µM	remains	turns into a hydrogel	–
COC(=O)[C@@H](Cc1ccc(OP(=O)(O)O)cc1)NC(=O)[C@@H](Cc1ccccc1)NC(=O)[C@@H](Cc1ccccc1)NC(=O)Cc1ccc2ccccc2c1 [3p]	only slightly protects	unable to rescue the cells	increases the cell viability	significantly protects	–	≥ 50 µM	decreases	forms a suspension	–
N.N.O=C([O-])C1(C(=O)[O-])CCC1.[Pt+2] [carboplatin]	–	–	–	–	–	–	–	–	198
O=C(Cc1ccc2ccccc2c1)N[C@H](Cc1ccccc1)C(=O)N[C@H](Cc1ccccc1)C(=O)N[C@H](Cc1ccc(OP(=O)(O)O)cc1)C(=O)O [4p]	–	–	–	–	–	about 500 μM	–	becomes more viscous	–
NNC(=O)[C@@H](Cc1ccc(OP(=O)(O)O)cc1)NC(=O)[C@@H](Cc1ccccc1)NC(=O)[C@@H](Cc1ccccc1)NC(=O)Cc1ccc2ccccc2c1 [2p]	only slightly protects	unable to rescue the cells	increases the cell viability	significantly protects	–	≥ 50 µM	–	turns into a hydrogel	–
